# Laboratory results reported in ChEMBL document CHEMBL1649475, “In vivo pharmacodynamic profile of tigecycline against phenotypically diverse Escherichia coli and Klebsiella pneumoniae isolates” (Antimicrob Agents Chemother, 2009).
# Key:
# Escherichia coli [1] = experiment: Antibacterial activity against Escherichia coli isolate 54 by broth microdilution method; type: functional
# Summary of the method: (§1)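 Tigecycline MICs by broth microdilution per CLSI guidelines, run in triplicate. Mueller-Hinton broth was prepared fresh less than 12 h before testing.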
# Escherichia coli [2] = experiment: Antibacterial activity against Escherichia coli isolate 120 by broth microdilution method; type: functional; summary of the method: as §1
# Escherichia coli [3] = experiment: Antibacterial activity against extended-spectrum beta-lactamase producing Escherichia coli isolate 315 by broth microdilution method; type: functional; summary of the method: as §1
# Escherichia coli [4] = experiment: Antibacterial activity against extended-spectrum beta-lactamase producing Escherichia coli isolate 321 by broth microdilution method; type: functional; summary of the method: as §1
# Escherichia coli [5] = experiment: Antibacterial activity against extended-spectrum beta-lactamase producing Escherichia coli isolate 322 by broth microdilution method; type: functional; summary of the method: as §1
# Klebsiella pneumoniae [6] = experiment: Antibacterial activity against Klebsiella pneumoniae isolate 134 by broth microdilution method; type: functional; summary of the method: as §1
# Klebsiella pneumoniae [7] = experiment: Antibacterial activity against Klebsiella pneumoniae isolate 135 by broth microdilution method; type: functional; summary of the method: as §1
# Klebsiella pneumoniae [8] = experiment: Antibacterial activity against extended-spectrum beta-lactamase producing Klebsiella pneumoniae isolate 255 by broth microdilution method; type: functional; summary of the method: as §1
# Klebsiella pneumoniae [9] = experiment: Antibacterial activity against extended-spectrum beta-lactamase producing Klebsiella pneumoniae isolate 266 by broth microdilution method; type: functional; summary of the method: as §1
# Klebsiella pneumoniae [10] = experiment: Antibacterial activity against extended-spectrum beta-lactamase producing Klebsiella pneumoniae isolate 320 by broth microdilution method; type: functional; summary of the method: as §1
# Klebsiella pneumoniae [11] = experiment: Antibacterial activity against carbapenemase producing Klebsiella pneumoniae isolate 321 by broth microdilution method; type: functional; summary of the method: as §1
# [12] = Ratio of fAUC to MIC in Escherichia coli isolate 54-infected ICR mouse at 80% maximal effective concentration; type: functional
# Summary of the method: (§2)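 EI50, EI80 and the static exposure were read from fitted curves. Free AUC came from earlier mouse PK using concentration-dependent protein binding set at Cmax. MICs were run in triplicate by CLSI broth microdilution in Mueller-Hinton broth prepared <12 h before testing, or by Etest.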
# [13] = Half life in ICR mouse at 50 mg/kg, sc; type: ADME, organism-based; design: dose 50 mg/kg, route subcutaneous; conditions: in vivo
# [14] = Ratio of fAUC to MIC in Escherichia coli isolate 120-infected ICR mouse at 80% maximal effective concentration; type: functional; summary of the method: as §2
# [15] = Ratio of fAUC to MIC in extended-spectrum beta-lactamase producing Escherichia coli isolate 315-infected ICR mouse at 80% maximal effective concentration; type: functional; summary of the method: as §2
# [16] = Ratio of fAUC to MIC in extended-spectrum beta-lactamase producing Escherichia coli isolate 321-infected ICR mouse at 80% maximal effective concentration; type: functional; summary of the method: as §2
# [17] = Ratio of fAUC to MIC in extended-spectrum beta-lactamase producing Escherichia coli isolate 322-infected ICR mouse at 80% maximal effective concentration; type: functional; summary of the method: as §2
# [18] = Ratio of fAUC to MIC in Klebsiella pneumoniae isolate 134-infected ICR mouse at 80% maximal effective concentration; type: functional; summary of the method: as §2
# [19] = Ratio of fAUC to MIC in Klebsiella pneumoniae isolate 135-infected ICR mouse at 80% maximal effective concentration; type: functional; summary of the method: as §2
# [20] = Ratio of fAUC to MIC in extended-spectrum beta-lactamase producing Klebsiella pneumoniae isolate 255-infected ICR mouse at 80% maximal effective concentration; type: functional; summary of the method: as §2
# [21] = Ratio of fAUC to MIC in extended-spectrum beta-lactamase producing Klebsiella pneumoniae isolate 266-infected ICR mouse at 80% maximal effective concentration; type: functional; summary of the method: as §2
# [22] = Ratio of fAUC to MIC in extended-spectrum beta-lactamase producing Klebsiella pneumoniae isolate 320-infected ICR mouse at 80% maximal effective concentration; type: functional; summary of the method: as §2
# [23] = Ratio of fAUC to MIC in carbapenemase producing Klebsiella pneumoniae isolate 321-infected ICR mouse at 80% maximal effective concentration; type: functional; summary of the method: as §2
# [24] = Ratio of fAUC to MIC in Escherichia coli isolate 54-infected ICR mouse at 50% maximal effective concentration; type: functional; summary of the method: as §2
# [25] = Ratio of fAUC to MIC in Escherichia coli isolate 120-infected ICR mouse at 50% maximal effective concentration; type: functional; summary of the method: as §2
# [26] = Ratio of fAUC to MIC in extended-spectrum beta-lactamase producing Escherichia coli isolate 315-infected ICR mouse at 50% maximal effective concentration; type: functional; summary of the method: as §2
# [27] = Ratio of fAUC to MIC in extended-spectrum beta-lactamase producing Escherichia coli isolate 321-infected ICR mouse at 50% maximal effective concentration; type: functional; summary of the method: as §2
# [28] = Ratio of fAUC to MIC in extended-spectrum beta-lactamase producing Escherichia coli isolate 322-infected ICR mouse at 50% maximal effective concentration; type: functional; summary of the method: as §2
# [29] = Ratio of fAUC to MIC in Klebsiella pneumoniae isolate 134-infected ICR mouse at 50% maximal effective concentration; type: functional; summary of the method: as §2
smiles,measurement,setting,value
CN(C)c1cc(NC(=O)CNC(C)(C)C)c(O)c2c1C[C@H]1C[C@H]3[C@H](N(C)C)C(O)=C(C(N)=O)C(=O)[C@@]3(O)C(O)=C1C2=O [TIGECYCLINE],MIC,Escherichia coli [1],0.25 µg/mL
same,MIC,Escherichia coli [2],0.125 µg/mL
same,MIC,Escherichia coli [3],0.5 µg/mL
same,MIC,Escherichia coli [4],0.25 µg/mL
same,MIC,Escherichia coli [5],0.25 µg/mL
same,MIC,Klebsiella pneumoniae [6],0.5 µg/mL
same,MIC,Klebsiella pneumoniae [7],0.5 µg/mL
same,MIC,Klebsiella pneumoniae [8],2 µg/mL
same,MIC,Klebsiella pneumoniae [9],0.5 µg/mL
same,MIC,Klebsiella pneumoniae [10],2 µg/mL
same,MIC,Klebsiella pneumoniae [11],0.5 µg/mL
same,fAUC/MIC,[12],7.7
same,half-life,[13],9.9 h
same,fAUC/MIC,[14],7.3
same,fAUC/MIC,[15],4.46
same,fAUC/MIC,[16],9.07
same,fAUC/MIC,[17],10.6
same,fAUC/MIC,[18],10
same,fAUC/MIC,[19],7.78
same,fAUC/MIC,[20],4.81
same,fAUC/MIC,[21],7.15
same,fAUC/MIC,[22],3.27
same,fAUC/MIC,[23],7.48
same,fAUC/MIC,[24],5.19
same,fAUC/MIC,[25],3.7
same,fAUC/MIC,[26],3.71
same,fAUC/MIC,[27],6.4
same,fAUC/MIC,[28],6.27
same,fAUC/MIC,[29],5.91
